NPY-Y1 PAM-ag: NPY-Y1 receptor potentiators or agonists, primary screen, cell-based | NPY-Y1 expressing cells, potentiator/agonist activation | activation, % at 3.6 µM | hit rate 0.37% among 220,000 | AID 1304, 2008; in the data active = activation above about 33%, passing the limit was not always enough;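 note: cells stimulated with NPY at EC10 then isoproterenol at EC100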
Hsp70 act: Hsp70 transcriptional activators, primary screen, cell-based, HeLa, Hsp70 promoter luciferase, luminescence, 10 µM | hit rate 0.04% among 200,000 | AID 1203, 2008 | activation, % at 10 µM | HeLa Hsp70 promoter luciferase reporter; scaled: vehicle 0, proteasome-inhibitor control 100%;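 active = activation above the mean across all tested compounds plus 3 SD, cutoff set per campaign, cut at about 5.5% in these data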
NPY Y2 blocker: NPY-Y2 receptor antagonists, primary screen, cell-based; Neuropeptide Y receptor type 2 (Homo sapiens), P49146; NPY-Y2 expressing cells, antagonist mode; inhibition, % at 2.7 µM; hit rate 0.99% among 140,000; AID 793, 2007; in the data active = inhibition above about 17%
NPY-Y1 antag: NPY-Y1 receptor antagonists, primary screen, cell-based. Neuropeptide Y receptor type 1 (Homo sapiens), P25929. HEK293-CNG Y1 cells, membrane potential fluorescence; NPY at EC95, then isoproterenol. inhibition, % at 3.6 µM. hit rate 1% among 200,000. AID 1040, 2008;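 active = inhibition above the campaign mean inhibition of all tested compounds plus 3 SD, cut at about 20% in these data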
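Assay system: HEK293 cells with Y1 receptor plus CNG channel | Probe or stimulus: NPY (25 nM), isoproterenol (1 µM), Ro 20-1724 (25 µM) | Timing: Compound incubation 1 h at room temperature, readout 45 min post-stimulation | Measured by: Membrane-potential fluorescent dye readout | Benchmarks: High control isoproterenol alone, low control NPY with isoproterenol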
NPY-Y2 PAM-ag: NPY-Y2 potentiators or agonists, primary screen, cell-based | cells expressing NPY-Y2, potentiator/agonist read-out | activation, % at 3.6 µM | hit rate 0.45% among 220,000; in the data active = activation above about 27%;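 note: cells stimulated with NPY near EC25 plus isoproterenol at EC100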
Wee1 degr inh: Wee1 degradation inhibitors, primary screen, cell-based, HeLa, Wee1K328M-luciferase, luminescence. Wee1-like protein kinase (Homo sapiens), P30291. HeLa Luc-Wee1K328M stability; 100% = proteasome inhibitor MG132 effect. reporter increase, % at 5 µM. hit rate 1.2% among 220,000;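 active = activation above the mean of all tested compounds plus 3 SD, set per screening run, cut at about 8.8% in these data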;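 note: cells exposed to compound for 20 h before luminescence read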
Target sequence (P30291 whole entry K328M): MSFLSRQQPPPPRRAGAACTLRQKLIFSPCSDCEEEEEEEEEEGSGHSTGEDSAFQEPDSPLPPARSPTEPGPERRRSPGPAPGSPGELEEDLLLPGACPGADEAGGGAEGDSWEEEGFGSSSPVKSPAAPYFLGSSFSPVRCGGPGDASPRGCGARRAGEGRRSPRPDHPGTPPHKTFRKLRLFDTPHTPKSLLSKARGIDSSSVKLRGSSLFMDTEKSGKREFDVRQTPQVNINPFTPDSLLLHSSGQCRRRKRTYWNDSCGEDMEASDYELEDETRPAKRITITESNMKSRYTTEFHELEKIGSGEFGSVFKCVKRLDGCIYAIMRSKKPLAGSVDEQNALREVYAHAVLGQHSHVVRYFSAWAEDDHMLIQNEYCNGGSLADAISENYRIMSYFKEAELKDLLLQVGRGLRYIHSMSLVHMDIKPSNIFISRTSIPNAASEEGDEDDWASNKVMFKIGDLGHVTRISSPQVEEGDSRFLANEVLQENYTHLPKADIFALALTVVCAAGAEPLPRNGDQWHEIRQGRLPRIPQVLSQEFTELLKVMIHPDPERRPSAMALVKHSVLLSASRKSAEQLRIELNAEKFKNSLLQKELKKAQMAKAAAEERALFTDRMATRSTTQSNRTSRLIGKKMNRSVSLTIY
Hits are given with their value; . = inactive; / = no result shown. Shown are actives, neighbours in structure and some others; about 3% of the full set was active somewhere.

SMILES	NPY-Y1 PAM-ag	Hsp70 act	NPY Y2 blocker	NPY-Y1 antag	NPY-Y2 PAM-ag	Wee1 degr inh
COc1ccccc1C(=O)O/N=C(\N)c1ccccn1	.	/	/	/	.	9.1
CC(O)c1c(OCc2ccccc2)ncnc1OCc1ccccc1 (stereo not given)	.	.	.	32.9	.	.
CCCCCCCCCCn1c2c(c(=N)c3c1CCC3)CCC2	.	.	51	92	.	.
Cc1c(C(=O)N/N=C/c2cccnc2)sc(=S)n1C	57.1	.	.	.	54.4	.
CCCCn1c(=N)n(CC(O)COc2ccccc2)c2ccccc21 (stereo not given)	.	.	26	34	.	.
CCN(CC(=O)NCc1ccc(F)cc1)C(=O)/C=C/c1cccs1	.	.	/	.	.	.
Cc1cc(NCCCN2CCOCC2)n2ncc(-c3ccccc3)c2n1	.	.	.	.	.	11
CCCCC1(CC(=O)OC)C(=O)N(c2ccccc2)N(c2ccccc2)C1=O	.	.	.	.	.	.
CCn1c(CNc2ccc(OC)cc2)nnc1SCC(=O)N1CCCc2ccccc21	.	.	.	.	.	.
CCOC(=O)C1CCN(C(=O)COc2ccc(Br)cc2C)CC1	.	.	/	.	.	.
COc1ccc2nc(NC(=O)c3cccs3)sc2c1	.	/	/	/	.	9.5
CC(=O)Nc1sc(N/N=C/c2ccccc2F)nc1-c1ccc(C)cc1	.	/	/	/	.	.
Cc1ccn2c(Nc3ccccc3C)c(-c3cccnc3)nc2c1	61.2	.	/	.	53.3	.
Cc1cc(C)cc(OCC(=O)N(Cc2ccc(N(C)C)cc2)C2CCS(=O)(=O)C2)c1 (stereo not given)	.	/	/	/	.	.
CCN(C(=O)CSc1nnc(Cc2cccc3ccccc23)n1N)C1CCS(=O)(=O)C1 (stereo not given)	.	.	.	.	.	.
Cc1ccc(NC(=O)CSc2nnc(Cc3ccccc3)o2)cc1	.	.	/	.	.	10.7
COc1ccc(/C=N/NC(=O)c2cc(C(C)(C)C)[nH]n2)cc1COc1ccc(F)cc1F	.	.	/	.	.	.
CC(C)(Cc1ccc(O)cc1)NC(=O)CC(=O)N=Nc1c(O)[nH]c2ccc(Br)cc12	.	.	/	.	.	.
CC(C)(C)N(NC(=O)c1ccccc1)C(=O)c1cccc(C(=O)N(NC(=O)c2ccccc2)C(C)(C)C)c1	.	.	20.5	40.9	.	.
Cc1cc(C#N)c(C)n1-c1cc(C(F)(F)F)ccc1N1CCOCC1	.	.	20	21	.	.
Cc1cccc(NC(=O)CSc2nc(N)c(NC(=O)c3cccs3)c(=O)[nH]2)c1	.	.	.	.	.	9.3
O=C1CCC(/C=C/c2ccccc2)=NN1Cc1ccccc1	.	.	/	.	.	.
CCCCN(CCCC)CP(=O)(c1ccccc1)c1ccccc1	.	.	26	28	.	.
Nc1nonc1NC(=O)CSc1ncccc1C(=O)O	.	.	.	.	.	14.1
Cc1[nH]nc2ncc(C(=O)c3cc(F)ccc3O)cc12	.	.	.	.	.	.
SMILES	NPY-Y1 PAM-ag	Hsp70 act	NPY Y2 blocker	NPY-Y1 antag	NPY-Y2 PAM-ag	Wee1 degr inh
Cc1cc(C)n(-c2ccc(C(=O)C(C#N)c3nc4ccccc4n3C)cc2)n1 (stereo not given)	.	.	.	.	.	.
C=CCc1cc(C=O)cc(OC)c1OCc1ccc(C(=O)O)cc1	.	.	/	.	.	.
O=C(CSc1ccc2c(c1)OCCO2)Nc1ccc(Cl)cn1	.	.	.	.	.	11
O=C(Nc1ccccn1)c1cc2cc([N+](=O)[O-])ccc2s1	.	.	/	.	.	9.4
Cn1nnc2c[n+](CC(=O)c3ccc4ccccc4c3)cc(Br)c21	47.2	/	/	/	57.0	.
C/C(=N\NC(=O)CNC(=O)C(c1ccccc1)c1ccccc1)c1ccccc1	.	.	.	.	.	.
CCC(c1nnnn1Cc1ccc(F)cc1)N1CCN(C2CCCCC2)CC1 (stereo not given)	.	.	37	39	.	.
CC(=O)Cc1cc2cc([N+](=O)[O-])ccc2oc1=O	.	/	/	/	.	.
CN1CCN(C(=O)c2cnn3c(C(F)(F)F)cc(-c4ccc5c(c4)OCO5)nc23)CC1	.	.	.	.	.	.
c1ccc(CSc2ccc(-c3ccccn3)nn2)nc1	.	.	/	.	.	9.7
O=C(CC1C(=O)N(c2ccccc2)C(=O)N1Cc1ccco1)Nc1ccccc1 (stereo not given)	.	.	/	.	.	.
O=C(NN=C1CCCC1)c1n[nH]c2c1CCC2	.	.	/	.	.	11
N=c1n(CCN2CCCCC2)c2ccccc2n1CC(=O)c1ccc(Cl)c(Cl)c1	.	/	/	/	.	.
Cc1ccc(NC(=O)COC(=O)Cc2csc(-c3ccc(Cl)cc3)n2)cc1C	.	.	.	.	.	14.5
CC(=O)Nc1ccccc1-c1nnc(SCc2ccccc2Cl)[nH]c1=O	.	.	.	.	.	.
Cc1ccc(Nc2ccccc2)cc1	.	.	.	.	.	.
COc1cc(NS(=O)(=O)c2ccc(NC(=O)C34CC5CC(CC(C5)C3)C4)cc2)ncn1	.	.	.	.	.	.
O=C(O)c1nnn(-c2cc(C(F)(F)F)cc(C(F)(F)F)c2)c1-c1ccccc1	.	/	/	/	.	.
CCOC(=O)C1CCN(CC(=O)c2c(C)[nH]c3ccccc23)CC1	.	.	.	.	.	.
COC(=O)CSc1nc(N)c(C#N)c(-c2ccco2)c1C#N	.	.	.	.	.	.
COc1ccccc1NC(=O)c1cc(S(=O)(=O)NCc2ccccc2)ccc1F	.	.	/	.	.	9.2
CCOC(=O)c1c(C)sc2c1N(C(=O)CN1CCOCC1)c1cc(Cl)ccc1S2	.	.	.	.	.	.
Cc1nc2c(C)cccn2c1/C(O)=C1\C(=O)C(=O)N(CCN(C)C)C1c1ccccc1 (stereo not given)	.	/	/	/	.	.
Cc1ccccc1N(CC(=O)NC1CCCC1)C(=O)c1oc(C(C)(C)C)cc1C	.	.	.	.	.	.
COc1ccc2nc(N3CCCCC3)c(C#N)cc2c1	.	.	.	.	.	.
O=C1CC(/C=C/c2ccccc2)=Nc2ccccc2N1	.	.	/	.	.	.
C/C(=N\NC(=O)c1ccc(=O)[nH]n1)c1cccnc1	.	.	.	.	.	.

Source: PubChem BioAssay
